D1 mod = D1 dopamine receptor (human) allosteric modulation. actives 5.9% (n = 58,000). HEK293 D1, CRE-luciferase, dopamine EC30 potentiation; actives deviate in either direction. P21728. AID 641. B-score at 10 µM;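 active = luminescence count or its row- and column-corrected plate score outside the 99.7% band of the plate's sample wells, on either side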
Target sequence (P21728 whole entry, looked up): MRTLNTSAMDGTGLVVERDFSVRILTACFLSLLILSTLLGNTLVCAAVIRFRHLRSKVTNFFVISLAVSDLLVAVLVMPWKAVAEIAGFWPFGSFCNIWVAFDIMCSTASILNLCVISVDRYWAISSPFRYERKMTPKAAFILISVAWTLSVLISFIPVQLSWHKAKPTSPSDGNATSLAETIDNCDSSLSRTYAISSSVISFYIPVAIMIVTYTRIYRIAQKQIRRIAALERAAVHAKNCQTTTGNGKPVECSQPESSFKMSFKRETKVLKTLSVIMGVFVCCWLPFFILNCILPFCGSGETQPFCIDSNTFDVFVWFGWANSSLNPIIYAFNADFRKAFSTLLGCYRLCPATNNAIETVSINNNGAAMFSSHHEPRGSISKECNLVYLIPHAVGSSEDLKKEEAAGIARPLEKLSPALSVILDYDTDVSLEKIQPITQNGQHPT
JNK3 blocker = blocks human JNK3 kinase activity | P53779 | purified JNK3 kinase activity, HTS | inhibition, % at 8 µM | actives 0.61% (n = 60,000) | AID 746; in the data active = inhibition above about 17%;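 note: 0% = DMSO and 100% = reference inhibitor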
RORA act = activators of human nuclear receptor RORA. P35398. CHO-K1 Gal4-RORA LBD luciferase reporter, luminescence; percent increase over mock-subtracted basal signal. activation, % at 10 µM. actives 1.5% (n = 65,000);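 active = activation above the mean of all tested compounds plus 3 SD, cut at about 49% in these data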;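 note: 0% = DMSO-treated RORA cells and 100% = added signal equal to DMSO minus mock-transfected cells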
SF-1 act = activates the human nuclear receptor SF-1 | Q13285 | CHO-K1 Gal4-SF-1 LBD luciferase reporter; % increase over DMSO SF-1-specific signal | activation, % at 10 µM | actives 1.9% (n = 65,000);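 active = activation above the mean activation of all tested compounds plus 3 SD, cut at about 50% in these data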
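System: CHO-K1 cells with Gal4–hSF-1 LBD chimera plus Gal4-driven luciferase; quantity: 4,000 CHO-K1 cells per well; compound: one dose, 10 µM compound, 1% DMSO; times: 20 h compound treatment, 37 °C; measured by: SteadyLite luciferase luminescence; read-out: percent activation versus DMSO; benchmarks: DMSO and mock-transfected background; replicates: one test per compound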
HEK293 NFkB inh = lowers PMA/ionomycin-induced NF-kB signal in HEK293 cells. HEK-293 NF-kB luciferase reporter, luminescence. inhibition, % at 3 µM. actives 0.21% (n = 62,000). AID 465;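 active = inhibition above the mean of all tested compounds plus 3 SD, cut at about 40% in these data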;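 note: 0% = stimulated DMSO wells and 100% = 10 µM reference inhibitor 5653914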
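Signal: luciferase luminescence; Material: HEK-293 cells with stable firefly luciferase reporter driven by four HIV NF-kB elements; Probe or stimulus: PMA with ionomycin; Replication: tested once; Times: 1 h compound pretreatment, then 16 h stimulation at 37 °C, 5% CO2; Benchmarks: DMSO and 10 µM reference inhibitor; Evaluation: per-plate % inhibition versus controls.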
D1 PAM confirm = D1 receptor (human) allosteric modulation, confirmed; actives 88% (n = 2,200); shares compounds with D1 mod; HEK293 D1 CRE-luciferase, dopamine EC30 potentiation; active compounds read high; luminescence at 10 µM;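 active = luminescence in either of two replicates above the same-plate mean plus 3 SD of the low-dose dopamine control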
D1 no dopamine = activates D1 CRE-luciferase signal without dopamine present; shares compounds with D1 mod; HEK293 D1 CRE-luciferase, luminescence, no dopamine; active compounds read high; luminescence at 10 µM; actives 0.8% (n = 1,900); in the data active = luminescence above about 3900
Isoprot counter = counter-screen for D1 modulators: isoproterenol response in HEK293 cells; shares compounds with D1 mod; HEK293 D1 CRE-luciferase, isoproterenol EC30 counter-screen; calls only at 10 µM; AID 647; actives 63% (n = 2,200);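 active = luminescence in either replicate above plate mean of wells with a partly effective reference agonist dose plus 3 SD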;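 note: isoproterenol raises cAMP through native beta-adrenoceptor Gs so signal bypasses D1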
* hit, by the source's call; i = inactive; / = not tested or not shown; + = active, no number. Sampled rows, rich in hits. Any-hit rate of the full collection: about 7.9%.

SMILES	D1 mod	JNK3 blocker	RORA act	SF-1 act	HEK293 NFkB inh	D1 PAM confirm	D1 no dopamine	Isoprot counter
O=C(Nc1ccon1)c1ccc(Cl)s1	-0.84	6	1	8	9	/	/	/
O=C1C(Cl)=C(NCC2CCCO2)C(=O)N1C1CCCCC1 (stereo not given)	4.4*	-9	-4	-8	8	8656*	1704	i
CCSc1n[nH]c(=O)[nH]c1=O	0.38	1	-8	2	11	/	/	/
CCOC(=O)c1sc(N(Cc2ccccc2)C(=O)CSc2nnc(C3CC3)n2N)nc1C	6.2*	/	24	11	21	18736*	1688	+
CCOC(=O)C1=C(N)n2c(s/c(=C\c3cccs3)c2=O)=C(C(=O)OCC)C1c1cccs1 (stereo not given)	4.6*	0	29	25	7	10396*	1664	+
CCOC(=O)c1c(N)sc2c(NC(C)=O)cccc12	0.65	-2	11	15	19	/	/	/
CCCCn1c2nc3ccccc3nc2c2c(=O)n(C(C)CC)cnc21 (stereo not given)	10*	-2	2	-2	-1	11776*	1928	i
CCN1C(=O)c2cccc3c(S(=O)(=O)Nc4ccccn4)ccc1c23	2.5*	-8	-23	-23	40*	5724*	1712	i
O=C(NCCCN1CCc2ccccc2C1)C1CCN(S(=O)(=O)N2CCCC2)CC1	-0.77	-8	-25	-8	-7	/	/	/
COc1cccc(NC(=O)c2cccs2)c1	0.96	1	40	47	-2	/	/	/
COc1ccc(C(=O)Nc2ccncc2)cc1OC	13*	2	4	-12	14	20440*	/	+
CCN1CCN(Cc2c(C)[nH]c3ccc(OC)cc3c2=O)CC1	0.23	/	-16	-20	18	/	/	/
N#CCc1nc2c3c4c(sc3ncn2n1)CCCC4	9.5*	9	-14	-11	/	11284*	1556	+
CCCCSc1nc(N)c(C#N)c(-c2cccs2)c1C#N	-0.024	-1	-21	-9	/	/	/	/
Cc1cc(C)nc(N2CCC(C(=O)Nc3ccc4c(c3)CCC4)CC2)n1	0.023	3	10	-8	11	/	/	/
N#Cc1ccccc1Cn1c(=O)n(CCC(=O)NCc2ccco2)c(=O)c2ccccc21	0.5	2	-12	16	7	/	/	/
O=C(CN1CCN(c2ccccn2)CC1)Nc1ccc(Cl)c(C(F)(F)F)c1	5.5*	7	32	18	5	7388	1768	i
O=c1n(Cc2ccccc2)c2cc(Cl)cnc2n1Cc1ccccc1	8.1*	-3	-1	-21	6	9248*	1640	i
N#Cc1nc(-c2ccccc2F)oc1NC1CCCCC1	9.7*	0	12	23	10	18604*	1740	+
O=c1oc2ccccc2c2c1ncn2-c1ccccc1	3.6*	-5	-7	-7	11	9304*	1488	+
COc1ccc(-c2cc(C(=O)N3CCOCC3)no2)cc1OC	6*	-3	23	48	11	11468*	1656	+
Cn1cc(CN2CCN(c3ccccc3)CC2)c2ccccc21	-1.6	/	1	-5	8	/	/	/
Cc1cc2nc(-c3ccc(NC(=O)C(C)C)cc3)oc2cc1C	5.8*	-5	48	19	-68	3212	1136	i
COc1ccc(-c2cc(C(=O)NCc3ccccc3)no2)cc1OC	4.6*	-1	10	4	-8	10196*	/	+
O=C(Nc1ccccc1Oc1ccccc1)c1cnccn1	4.1*	0	-16	-23	10	9216*	1488	i
SMILES	D1 mod	JNK3 blocker	RORA act	SF-1 act	HEK293 NFkB inh	D1 PAM confirm	D1 no dopamine	Isoprot counter
O=C(OCCN1C(=O)c2ccccc2C1=O)c1cc(S(=O)(=O)N2CCOCC2)ccc1F	12*	7	-9	-11	10	9428*	1532	+
CC(C)OCCCN1CN(S(=O)(=O)c2ccccc2)c2nc3ccccc3nc21	0.21	1	29	6	-2	/	/	/
Cc1cnn(Cc2ccccc2)c1N	-0.2	-4	-19	20	7	/	/	/
Nc1[nH]nc2nc(N3CCCC3)nc(-c3ccccc3)c12	15*	/	-6	-5	5	18304*	1740	+
O=C(CSc1nnc(-c2ccccn2)n1Cc1ccccc1)Nc1ccc2c(c1)OCO2	-0.98	7	-3	-5	10	/	/	/
CCn1nccc1C(=O)Nc1cc(Cl)ccc1Cl	2.3*	1	-5	3	21	7456*	1536	+
CCOC(=O)c1oc2nc(C(C)C)c3c(c2c1N)CC(C)(C)OC3	4.7*	6	-3	-2	8	6644*	1544	+
O=C(O)C(Oc1ccc2c3c(c(=O)oc2c1)CCC3)c1ccccc1 (stereo not given)	0.18	-6	-8	-6	13	/	/	/
Cc1ccc(-c2ccc(/C=N/n3cnnc3)o2)cc1Cl	-1.6	0	-11	8	9	/	/	/
COc1ccc(Nc2ncc3c(n2)CC(c2ccc(OC)cc2)CC3=O)cc1 (stereo not given)	7.5*	4	-20	-10	-2	11768*	1536	+
CC(C)(C)NC(=O)C(c1ccccc1F)N(Cc1ccco1)C(=O)c1csnn1 (stereo not given)	-0.28	1	-6	-6	-6	/	/	/
CCCc1[nH]nc2c1C(c1ccc(OC)cc1OC)C(C#N)=C(N)O2 (stereo not given)	7.7*	11	11	5	7	14308*	1416	+
C=CCn1c(NC(=O)c2ccccc2)c(C#N)c2nc3ccccc3nc21	2.6	0	12	14	5	/	/	/
COc1ccc(C(=O)CSc2nc3nc(C)cc(C)n3n2)cc1OC	11*	-7	7	-4	12	20980*	1924	+
COc1ccc(S(=O)(=O)N(CC(=O)NCc2ccco2)C2CCCCC2)cc1OC	-0.38	2	-15	-11	20	/	/	/
CCSc1nnc(NC(=O)CSc2nc3c(c(=O)n2-c2ccccc2OC)SCC3)s1	-0.57	-5	6	4	5	/	/	/
O=C(Cc1cc(=O)[nH]c(=O)[nH]1)N1CCC(Cc2ccccc2)CC1	0.086	-2	3	-3	-1	/	/	/
Cc1ccc(NC2c3ncccc3C(=O)N2Cc2ccc(F)cc2)cc1 (stereo not given)	7.5*	-3	-4	14	9	10592*	/	+
